Measurements collected from several papers.
Lines come from different studies, so protocols differ.
Cell line: HeLa
Effect on: cell growth or viability

COc1ccc(C(=O)c2cc3c(-c4ccccc4)c(OC)ccc3o2)cc1 — IC50: 1.3 µM
COc1cc(C(=O)Nc2cc(OC)c3ccccc3n2)nc(C(=O)Nc2cc(OC)c3ccccc3n2)c1 — IC50 (ATP luminescence; 72 h): > 40 µM
COc1ccc(-c2cc(=O)c3c(OC)cc(OC)c(-c4c(OC)cc(OC)c5c(=O)cc(-c6ccc(OC)cc6)oc45)c3o2)cc1 — IC50 (MTT; 48 h): 39.5 µM
COc1cc(OC)cc(C(=O)c2cc3c(-c4ccccc4)c(O)ccc3o2)c1 — IC50: 15 µM
C#CCOc1cc(C(=O)Nc2cc(OCCCN)c3ccccc3n2)nc(C(=O)Nc2cc(OCCCN)c3ccccc3n2)c1 — IC50 (ATP luminescence; 72 h): 3.6 µM
Cc1ccc2c(Cl)cc(Cl)c(O)c2n1 — IC50 (MTT; 48 h): > 100 µM
COC(=O)CN=c1scc(-c2ccccc2)n1-c1ccccc1[N+](=O)[O-] — IC50 (MTT; 72 h): 6.02 µM
CC(=O)c1ccc(-c2cccc(NC(=O)CCc3cccc4c3B(O)OC4)c2)cc1 — IC50 (ATP luminescence; 72 h): 0.858 µM
CC1(C)SC2C(NC(=O)C(NC(=O)C3=C(O)C(c4ccccc4)NC3=O)c3ccccc3)C(=O)N2C1C(=O)O (stereo not drawn) — IC50 (ATP luminescence; 48 h): 47.6 µg/mL
CCCCCCC#CC#CCCCCCC — IC50 (MTT; 24 h): 36 µg/mL
COc1cc(C)cc2oc(-c3ccccc3Br)cc(=O)c12 — IC50 (MTT; 48 h): 76.3 µM
Cc1c(O)c(=O)ccn1CCO — IC50 (MTT; 72 h): ≥ 100 µM
Cc1c(O)c(=O)ccn1-c1cccc(C(=O)O)c1 — IC50 (MTT; 72 h): 600 µM
COc1cc(C)cc2oc(-c3cccc(Br)c3)cc(=O)c12 — IC50 (MTT; 48 h): 32.9 µM
CC1(C)SC2C(NC(=O)C(NC(=O)C3=C(O)C(Cc4ccc(O)cc4)NC3=O)c3ccccc3)C(=O)N2C1C(=O)O (stereo not drawn) — IC50 (ATP luminescence; 48 h): 93.5 µg/mL
NCCCOc1cc(NC(=O)c2cc(OCc3c[nH]nn3)cc(C(=O)Nc3cc(OCCCN)c4ccccc4n3)n2)nc2ccccc12 — IC50 (ATP luminescence; 72 h): > 40 µM
CC(C)(C)OCC1NC(=O)C(C(=O)NC(C(=O)NC2C(=O)N3C2SC(C)(C)C3C(=O)O)c2ccccc2)=C1O (stereo not drawn) — IC50 (ATP luminescence; 48 h): 106 µg/mL
C(C#CC1CC1)#CC1CC1 — IC50 (MTT; 24 h): 14.5 µg/mL
COc1cc(C(=O)Nc2cc(OCCN3CCCC3)c3ccccc3n2)nc(C(=O)Nc2cc(OCCN3CCCC3)c3ccccc3n2)c1 — IC50 (ATP luminescence; 72 h): 3.9 µM
COc1cccc(C(=O)c2cc3c(-c4ccccc4)c(OC)ccc3o2)c1 — IC50: 5.4 µM
COc1c2c(cc3c1OCO3)[C@]13C=C[C@H](OC)C[C@H]1N(C2)C[C@H]3OC(=O)c1cccc(C)c1 — IC50 (WST-1; 48 h): > 10 µM
COC(=O)CN=c1scc(-c2ccccc2)n1-c1ccc(OC)cc1 — IC50 (MTT; 72 h): 6.75 µM
C#CCOc1ccc(C(=O)c2ccc(-c3cccc(NC(=O)CCc4cccc5c4B(O)OC5)c3)cc2)cc1 — IC50 (ATP luminescence; 72 h): 4.4 µM
CC(C)C1NC(=O)C(C(=O)NC(C(=O)NC2C(=O)N3C2SC(C)(C)C3C(=O)O)c2ccccc2)=C1O (stereo not drawn) — IC50 (ATP luminescence; 48 h): 59 µg/mL
COc1nc(OCc2cccc(-c3ccccc3)c2C)ccc1CNCCNC(C)=O — IC50 (MTT): 3.6 µM
COc1cc(OC)c2c(=O)cc(-c3ccc(C(F)(F)F)cc3)oc2c1 — IC50 (MTT; 48 h): > 100 µM
CC1CS(=O)(=O)CCN1/N=C/c1ccc([N+](=O)[O-])o1 (stereo not drawn) — IC50: 43 µM
CN(C)CCCOc1cc(NC(=O)c2cc(Cl)cc(C(=O)Nc3cc(OCCCN(C)C)c4ccccc4n3)n2)nc2ccccc12 — IC50 (ATP luminescence; 72 h): 1.6 µM
Oc1c(Br)cc(Br)c2cccnc12 — IC50 (MTT; 48 h): 83.2 µM
COc1cc(OC)c2c(=O)cc(-c3ccccc3Br)oc2c1 — IC50 (MTT; 48 h): > 100 µM
COc1ccc(C(=O)O[C@@H]2CN3Cc4c(cc5c(c4OC)OCO5)[C@@]24C=C[C@H](OC)C[C@@H]34)cc1OC — IC50 (WST-1; 48 h): 4.8 µM
COc1cc(C)c(-c2c(C)cc(OC)c3c(=O)cc(-c4ccccc4)oc23)c2oc(-c3ccccc3)cc(=O)c12 — IC50 (MTT; 48 h): 11.8 µM
C[C@@H](O)C(=O)CCCCCCC(=O)Nc1ccccc1 — IC50 (XTT): > 50 µM
COc1cc(OC)c2c(=O)cc(-c3ccc(Br)cc3)oc2c1 — IC50 (MTT; 48 h): 85.8 µM
C=CCNC1=C2C[C@@H](C)C[C@H](OC)[C@H](O)[C@@H](C)/C=C(\C)[C@H](OC(N)=O)[C@@H](OC)/C=C\C=C(/C)C(=O)NC(=CC1=O)C2=O — IC50 (MTT): 0.159 µM
COc1cc(C)cc2oc(-c3ccc(C(F)(F)F)cc3)cc(=O)c12 — IC50 (MTT; 48 h): > 100 µM
COc1cccc2c1C(=O)c1c(O)c3c(c(O)c1C2=O)C[C@@](O)(C(=O)CO)C[C@@H]3O[C@H]1C[C@H](N)[C@H](O)[C@H](C)O1 — IC50 (SRB): 0.46 µM
CC(=O)O[C@H](C)C(=O)CCCCCCC(=O)Nc1ccccc1 — IC50 (XTT): > 50 µM
NCCCOc1cc(NC(=O)c2cccc(C(=O)Nc3cc(OCCCN)c4ccccc4n3)n2)nc2ccccc12 — IC50 (ATP luminescence; 72 h): 1.4 µM
CC1(C)[C@@H](O)CC[C@]2(C)[C@H]3C(=O)C=C4[C@@H]5C[C@@](C)(C(=O)O)CC[C@]5(C)CC[C@@]4(C)[C@]3(C)CC[C@@H]12 — IC50 (MTT; 48 h): 17.3 µM
CC1(C)SC2C(NC(=O)C(NC(=O)C3=C(O)C4CCCN4C3=O)c3ccccc3)C(=O)N2C1C(=O)O (stereo not drawn) — IC50 (ATP luminescence; 48 h): 52.1 µg/mL
CCCC#CC#CCCC — IC50 (MTT; 24 h): 105 µg/mL
CC(C)(C)Oc1ccc(CC2NC(=O)C(C(=O)NC(C(=O)NC3C(=O)N4C3SC(C)(C)C4C(=O)O)c3ccccc3)=C2O)cc1 (stereo not drawn) — IC50 (ATP luminescence; 48 h): 59.3 µg/mL
OCCCC#CC#CCCCO — IC50 (MTT; 24 h): 39.3 µg/mL
Oc1c(I)cc(Cl)c2cccnc12 — IC50 (MTT; 48 h): 70.2 µM
